Reference: ChEMBL document CHEMBL3526015, “Metabolism of the c-Fos/activator protein-1 inhibitor T-5224 by multiple human UDP-glucuronosyltransferase isoforms” (Drug Metab Dispos, 2011)

Assays:
[1] = Drug metabolism in human intestinal microsomes assessed as T-5224 hydroxyl O-glucuronide formation per mg protein after 10 to 60 mins by HPLC method; type: ADME, Intestine, Microsome
Outline: (§1)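 Pooled liver microsomes (0.5 mg/mL) were incubated 10 min. Pooled intestinal microsomes (0.25 mg/mL) ran 10 min at T-5224 10–50 μM and 20 min at 1–5 μM. Buffer was 50 mM Tris-HCl pH 7.5 with 8 mM MgCl2, alamethicin and 2 mM UDPGA, at 37°C, in triplicate. Glucuronides G2/G3 were read by HPLC at 290 nm and fitted for Vmax/Km.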

[2] = Drug metabolism in human intestinal microsomes assessed as Vmax/Km ratio for T-5224 hydroxyl O-glucuronide formation per mg protein after 10 to 60 mins by HPLC method; type: ADME, Intestine, Microsome; outline: as §1
[3] = molecular target: T1, UDP-glucuronosyltransferase 1A1 (Homo sapiens, UniProt P22309); test: Drug metabolism assessed as Vmax/Km ratio for human UGT1A1-mediated T-5224 acyl O-glucuronide formation per mg protein after 10 to 60 mins in presence of UDP-glucuronic acid by HPLC method; type: ADME; conditions: recombinant enzyme
T1 sequence (P22309 whole entry): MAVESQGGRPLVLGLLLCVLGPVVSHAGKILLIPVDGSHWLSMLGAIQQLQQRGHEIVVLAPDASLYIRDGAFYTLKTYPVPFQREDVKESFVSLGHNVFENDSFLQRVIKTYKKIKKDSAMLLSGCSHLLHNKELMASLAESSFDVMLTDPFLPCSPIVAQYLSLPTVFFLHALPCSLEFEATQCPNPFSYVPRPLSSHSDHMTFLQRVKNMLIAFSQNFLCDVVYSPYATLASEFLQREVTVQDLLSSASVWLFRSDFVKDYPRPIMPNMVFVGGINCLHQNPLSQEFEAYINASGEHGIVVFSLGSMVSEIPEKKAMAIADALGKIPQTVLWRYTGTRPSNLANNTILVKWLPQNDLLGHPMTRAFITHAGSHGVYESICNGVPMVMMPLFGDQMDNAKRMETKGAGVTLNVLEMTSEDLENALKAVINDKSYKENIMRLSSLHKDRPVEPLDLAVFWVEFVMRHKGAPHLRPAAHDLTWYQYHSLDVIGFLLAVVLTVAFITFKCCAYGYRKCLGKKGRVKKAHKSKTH
Outline: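 Kinetics used recombinant UGT1A1, 1A3 or 1A8 (0.1 mg protein/mL) with T-5224 at 1–50 μM, 2 mM UDPGA and 60 min at 37°C, in triplicate. G2/G3 were measured by HPLC at 290 nm and fitted to a substrate-inhibition model (Vmax, Km, Ksi). UGT content was quantified by immunoblot, and kcat = Vmax/E0 was derived from it.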

[4] = molecular target: T2, UDP-glucuronosyltransferase 1A3 (Homo sapiens, UniProt P35503); test: Drug metabolism assessed as human UGT1A3-mediated T-5224 hydroxyl O-glucuronide formation at 5 to 50 uM after 60 mins in presence of UDP-glucuronic acid by HPLC method; type: ADME; conditions: recombinant enzyme, 1 h
T2 sequence (P35503 whole entry): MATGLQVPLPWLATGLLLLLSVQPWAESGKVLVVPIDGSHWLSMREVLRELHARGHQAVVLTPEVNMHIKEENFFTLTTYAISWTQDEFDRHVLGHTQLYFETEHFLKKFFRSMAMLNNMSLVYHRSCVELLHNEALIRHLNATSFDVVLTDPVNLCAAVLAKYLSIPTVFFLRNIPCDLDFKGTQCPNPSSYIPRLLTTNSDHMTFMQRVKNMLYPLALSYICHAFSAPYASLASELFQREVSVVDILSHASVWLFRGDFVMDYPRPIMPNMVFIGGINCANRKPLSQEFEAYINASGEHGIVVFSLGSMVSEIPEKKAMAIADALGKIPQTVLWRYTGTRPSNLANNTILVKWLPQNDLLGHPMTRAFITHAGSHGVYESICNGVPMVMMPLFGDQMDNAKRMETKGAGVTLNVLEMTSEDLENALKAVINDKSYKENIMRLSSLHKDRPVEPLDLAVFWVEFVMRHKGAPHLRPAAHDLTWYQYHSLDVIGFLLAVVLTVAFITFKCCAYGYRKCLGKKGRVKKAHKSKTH

[5] = molecular target: T3, UDP-glucuronosyltransferase 1A8 (Homo sapiens, UniProt Q9HAW9); test: Substrate inhibition of human UGT1A8-mediated T-5224 hydroxyl O-glucuronide formation after 10 to 60 mins in presence of UDP-glucuronic acid by HPLC method; type: ADME
T3 sequence (Q9HAW9 whole entry): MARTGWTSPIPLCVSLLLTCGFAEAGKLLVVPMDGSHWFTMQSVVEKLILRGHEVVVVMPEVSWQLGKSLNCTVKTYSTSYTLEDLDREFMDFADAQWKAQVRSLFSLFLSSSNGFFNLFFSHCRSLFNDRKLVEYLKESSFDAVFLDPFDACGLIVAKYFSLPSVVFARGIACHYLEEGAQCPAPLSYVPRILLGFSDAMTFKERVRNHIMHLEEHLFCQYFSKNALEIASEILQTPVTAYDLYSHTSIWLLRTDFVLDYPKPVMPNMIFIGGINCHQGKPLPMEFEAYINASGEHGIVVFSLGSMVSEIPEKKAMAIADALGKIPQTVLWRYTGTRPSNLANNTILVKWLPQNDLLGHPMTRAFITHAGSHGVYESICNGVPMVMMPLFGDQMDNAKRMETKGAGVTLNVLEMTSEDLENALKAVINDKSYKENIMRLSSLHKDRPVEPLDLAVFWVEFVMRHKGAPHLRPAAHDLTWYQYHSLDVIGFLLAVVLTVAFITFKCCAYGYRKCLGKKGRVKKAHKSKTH
Outline: (§2)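 Recombinant human UGT1A1, UGT1A3 or UGT1A8 from baculovirus-infected insect cells (0.1 mg protein/mL) in 50 mM Tris-HCl pH 7.5, 8 mM MgCl2, alamethicin, 2% DMSO. T-5224 at 1–50 μM with 2 mM UDPGA for 60 min at 37°C. HPLC with UV at 290 nm. Triplicates fitted to a substrate-inhibition model. kcat uses UGT content quantified by immunoblot against recombinant UGT1A1/UGT2B4 standards.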

[6] = Drug metabolism in human intestinal microsomes assessed as T-5224 acyl O-glucuronide formation after 10 to 60 mins by HPLC method; type: ADME, Intestine, Microsome; outline: as §1
[7] = molecular target: T1, UDP-glucuronosyltransferase 1A1; test: Substrate inhibition of human UGT1A1-mediated T-5224 acyl O-glucuronide formation after 10 to 60 mins in presence of UDP-glucuronic acid by HPLC method; type: ADME; outline: as §2
Liver microsome [8] = test: Drug metabolism in pooled human liver microsomes assessed as T-5224 acyl O-glucuronide formation in presence of UDPGA by LC-MS/MS method; type: ADME
Liver microsome [9] = test: Drug metabolism in human liver microsomes assessed as T-5224 acyl O-glucuronide formation at 10 uM after 10 mins in presence of beta-estradiol by HPLC method; type: ADME
Outline: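 Pooled human liver microsomes or recombinant UGT1A1 were incubated with 10 μM T-5224, 2 mM UDPGA and β-estradiol at 0–500 μM (2% DMSO), in Tris-HCl/MgCl2/alamethicin buffer. Incubation was 10 min (liver microsomes) or 60 min (UGT1A1) at 37°C. G2/G3 were read by HPLC at 290 nm, as mean ± SD, n = 3.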

- Vmax [1]: 106 pmol/min
- Vmax/Km [2]: 34.6 µL/min
- Vmax/Km [3]: 83.9 µL/min
- Drug metabolism [4]: metabolite_detected
- Ki [5]: 3640 nM
- Km [6]: 5.88 µM
- Ki [7]: 1540 nM
- Drug metabolism (Liver microsome [8]): metabolite_detected
- Drug metabolism (Liver microsome [9]): metabolite_not_detected
Structure (SMILES): O=C(O)CCc1cc(C(=O)c2ccc(OC3CCCC3)cc2O)ccc1OCc1ccc2c(O)noc2c1
